Test results published in ChEMBL document CHEMBL1156534, “Hemopressin is an inverse agonist of CB1 cannabinoid receptors” (Proc Natl Acad Sci U S A, 2007).
The source made the active and inactive calls. The calls are words filed in the database; no cut-off is given here.

What was measured:
[1] = target: Cannabinoid receptor 2 (Homo sapiens) (UniProt P34972); experiment: Antagonist activity at CB2 receptor expressed in SKNSH cells at 100 nM by ELISA relative to control; format: functional, cell-based; parameters: scale not given: the % may be the effect or the level left
Chain of Cannabinoid receptor 2 (Homo sapiens) (P34972 whole entry): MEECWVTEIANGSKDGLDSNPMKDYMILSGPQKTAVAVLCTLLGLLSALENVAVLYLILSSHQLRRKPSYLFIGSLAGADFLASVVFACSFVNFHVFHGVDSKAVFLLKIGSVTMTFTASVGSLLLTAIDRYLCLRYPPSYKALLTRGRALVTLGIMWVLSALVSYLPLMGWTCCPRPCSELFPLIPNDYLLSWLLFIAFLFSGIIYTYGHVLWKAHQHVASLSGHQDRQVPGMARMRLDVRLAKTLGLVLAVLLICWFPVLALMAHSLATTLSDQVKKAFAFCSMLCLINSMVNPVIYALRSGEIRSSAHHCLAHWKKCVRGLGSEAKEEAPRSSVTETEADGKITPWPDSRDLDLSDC

[2] = target: T1, Type-2 angiotensin II receptor (Homo sapiens) (UniProt P50052); experiment: Antagonist activity at AT2 angiotensin receptor expressed in SKNSH cells assessed as blockade of angiotensin 2-induced increase in antibody recognition at 100 nM by ELISA; format: functional, cell-based; parameters: scale not given: the % may be the effect or the level left
T1 sequence (whole entry): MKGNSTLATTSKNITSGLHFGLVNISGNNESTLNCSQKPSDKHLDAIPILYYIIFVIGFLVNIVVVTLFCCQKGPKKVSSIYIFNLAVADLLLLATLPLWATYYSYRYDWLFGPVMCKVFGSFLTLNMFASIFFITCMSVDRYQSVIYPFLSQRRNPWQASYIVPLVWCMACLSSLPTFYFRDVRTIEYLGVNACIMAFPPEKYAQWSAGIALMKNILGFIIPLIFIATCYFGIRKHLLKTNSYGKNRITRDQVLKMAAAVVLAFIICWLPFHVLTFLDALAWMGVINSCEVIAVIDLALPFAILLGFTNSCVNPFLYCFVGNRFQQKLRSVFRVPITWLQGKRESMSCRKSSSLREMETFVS

[3] = target: T1, Type-2 angiotensin II receptor (Homo sapiens); experiment: Antagonist activity at AT2 angiotensin receptor expressed in SKNSH cells at 100 nM by ELISA; format: functional, cell-based; parameters: scale not given: the % may be the effect or the level left
[4] = target: T2, B2 bradykinin receptor (Homo sapiens) (UniProt P30411); experiment: Antagonist activity at B2 bradykinin receptor expressed in SKNSH cells assessed as blockade of bradykinin-induced increase in antibody recognition at 100 nM by ELISA; format: functional, cell-based; parameters: scale not given: the % may be the effect or the level left
T2 sequence (whole entry): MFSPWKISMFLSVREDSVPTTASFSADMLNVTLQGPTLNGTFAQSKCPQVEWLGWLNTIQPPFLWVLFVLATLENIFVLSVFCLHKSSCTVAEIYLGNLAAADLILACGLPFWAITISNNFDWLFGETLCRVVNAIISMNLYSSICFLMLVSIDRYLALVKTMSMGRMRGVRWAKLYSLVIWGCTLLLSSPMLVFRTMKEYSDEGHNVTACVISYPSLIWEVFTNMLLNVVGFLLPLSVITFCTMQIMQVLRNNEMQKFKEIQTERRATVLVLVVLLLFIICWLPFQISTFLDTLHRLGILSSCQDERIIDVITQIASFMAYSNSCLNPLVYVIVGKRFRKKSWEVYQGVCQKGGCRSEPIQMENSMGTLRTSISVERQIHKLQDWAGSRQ

[5] = target: Cannabinoid receptor 2 (Homo sapiens) (UniProt P34972); experiment: Antagonist activity at CB2 receptor expressed in SKNSH cells assessed as blockade of Hu210-induced increase in antibody recognition at 100 nM by ELISA relative to control; format: functional, cell-based; parameters: scale not given: the % may be the effect or the level left
[6] = target: Cannabinoid receptor 1 (Homo sapiens) (UniProt P21554); experiment: Antagonist activity at CB1 receptor expressed in SKNSH cells at 100 nM by ELISA relative to control; format: functional, cell-based; parameters: scale not given: the % may be the effect or the level left
Chain of Cannabinoid receptor 1 (Homo sapiens) (P21554 whole entry): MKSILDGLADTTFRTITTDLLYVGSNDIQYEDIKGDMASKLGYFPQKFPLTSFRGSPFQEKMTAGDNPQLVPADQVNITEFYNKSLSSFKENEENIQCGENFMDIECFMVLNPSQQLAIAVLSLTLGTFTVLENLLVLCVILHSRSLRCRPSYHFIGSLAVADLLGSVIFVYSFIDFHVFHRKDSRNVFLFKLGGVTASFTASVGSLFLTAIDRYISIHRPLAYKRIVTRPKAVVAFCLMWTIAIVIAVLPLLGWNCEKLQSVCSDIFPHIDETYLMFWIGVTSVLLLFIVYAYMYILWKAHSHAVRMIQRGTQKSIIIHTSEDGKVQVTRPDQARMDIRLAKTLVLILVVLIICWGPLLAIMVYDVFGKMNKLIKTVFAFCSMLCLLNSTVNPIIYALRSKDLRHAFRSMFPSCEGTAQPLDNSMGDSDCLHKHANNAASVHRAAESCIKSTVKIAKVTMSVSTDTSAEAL

[7] = target: T3, Cannabinoid receptor 2 (Rattus norvegicus) (UniProt Q9QZN9); experiment: Antagonist activity at Long-Evans rat spleen CB2 receptor assessed as blockade of Hu210-induced increase in GTPgammaS binding; format: functional, tissue-based
T3 sequence (whole entry): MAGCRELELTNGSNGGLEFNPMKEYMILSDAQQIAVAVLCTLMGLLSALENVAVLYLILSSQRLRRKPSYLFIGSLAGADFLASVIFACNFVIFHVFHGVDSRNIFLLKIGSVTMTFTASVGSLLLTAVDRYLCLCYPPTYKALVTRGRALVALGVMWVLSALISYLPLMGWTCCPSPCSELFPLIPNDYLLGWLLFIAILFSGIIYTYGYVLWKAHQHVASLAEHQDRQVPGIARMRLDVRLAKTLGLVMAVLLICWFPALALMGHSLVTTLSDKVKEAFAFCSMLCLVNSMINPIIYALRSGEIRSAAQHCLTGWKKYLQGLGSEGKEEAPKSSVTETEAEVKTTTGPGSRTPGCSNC
How it was run: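 Membranes (10 μg) came from striatum (CB1) or spleen (CB2). They were tested in GTPγS-binding or adenylyl cyclase assays with Hu-210 and test ligand (0–1 μM), or with Hu-210 curves with or without 10 μM peptide; a 1 μM single-point combination was also used. Mean ± SE of triplicates.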

[8] = target: Cannabinoid receptor 2 (Homo sapiens) (UniProt P34972); experiment: Antagonist activity at CB2 receptor expressed in HEK293 cells assessed as blockade of secreted alkaline phosphatase activity at 1 uM after 6 hrs relative to control; format: functional, cell-based
How it was run: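 HEK-293 cells transfected with 5 μg pCRE-SeAP plus 1 μg Flag-tagged CB₁ or CB₂ receptor, 30,000 cells/well, serum-starved 16–18 h. Stimulated 6 h in serum-free medium with 10 μM forskolin and 100 nM agonist, without or with 1 μM test peptide. Supernatant diluted in pH 7.2 buffer, heated 65°C 20 min, then CSPD chemiluminescence read. Mean ± SEM, n = 6.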

[9] = target: Cannabinoid receptor 1 (Homo sapiens) (UniProt P21554); experiment: Antagonist activity at CB1 receptor expressed in Neuro 2A cells assessed as blockade of Hu210-mediated increase in number of neurite outgrowth at 10 uM after 16 hrs; format: functional, cell-based
How it was run: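 Neuro 2A cells transfected with Flag-tagged CB1 or CB2 were exposed 16 h in 0.1% FBS medium to 100 nM Hu-210 with or without 10 μM peptide. The percentage of cells extending neurites was scored and normalized to untreated cells (100%). Mean ± SE of triplicate experiments.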

[10] = target: Mu-type opioid receptor (Homo sapiens) (UniProt P35372); experiment: Antagonist activity at mu opioid receptor expressed in SKNSH cells assessed as blockade of DAMGO-induced increase in antibody recognition at 100 nM by ELISA relative to control; format: functional, cell-based; parameters: scale not given: the % may be the effect or the level left
Chain of Mu-type opioid receptor (Homo sapiens) (P35372 whole entry): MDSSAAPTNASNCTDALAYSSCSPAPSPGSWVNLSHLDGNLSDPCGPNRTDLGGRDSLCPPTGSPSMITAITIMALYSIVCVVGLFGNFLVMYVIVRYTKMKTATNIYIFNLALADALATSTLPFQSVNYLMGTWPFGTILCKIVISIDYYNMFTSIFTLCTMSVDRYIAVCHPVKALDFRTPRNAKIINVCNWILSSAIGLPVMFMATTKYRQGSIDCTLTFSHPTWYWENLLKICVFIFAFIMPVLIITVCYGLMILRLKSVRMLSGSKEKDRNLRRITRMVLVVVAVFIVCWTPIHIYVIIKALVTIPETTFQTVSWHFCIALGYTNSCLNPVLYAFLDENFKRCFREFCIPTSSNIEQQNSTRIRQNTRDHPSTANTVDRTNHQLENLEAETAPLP

[11] = target: T4, Alpha-2A adrenergic receptor (Homo sapiens) (UniProt P08913); experiment: Antagonist activity at alpha2A adrenergic receptor expressed in SKNSH cells at 100 nM by ELISA relative to control; format: functional, cell-based; parameters: scale not given: the % may be the effect or the level left
T4 sequence (whole entry): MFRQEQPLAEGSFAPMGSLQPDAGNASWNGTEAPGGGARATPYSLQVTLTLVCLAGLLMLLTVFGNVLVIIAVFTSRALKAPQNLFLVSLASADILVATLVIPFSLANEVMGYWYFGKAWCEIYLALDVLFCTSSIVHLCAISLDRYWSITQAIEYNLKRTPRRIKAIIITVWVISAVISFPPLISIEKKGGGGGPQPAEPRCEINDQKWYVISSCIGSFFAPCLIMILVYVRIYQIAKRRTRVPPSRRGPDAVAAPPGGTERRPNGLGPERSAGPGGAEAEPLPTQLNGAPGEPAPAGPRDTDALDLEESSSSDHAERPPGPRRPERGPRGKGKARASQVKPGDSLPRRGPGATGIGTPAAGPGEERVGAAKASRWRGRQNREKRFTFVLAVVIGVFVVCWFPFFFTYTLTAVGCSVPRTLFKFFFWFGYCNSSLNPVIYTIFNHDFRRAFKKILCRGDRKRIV

Activity [1]: 103%
Activity [2]: 137%
Activity [3]: 100%
Activity [4]: 149%
Activity [5]: 108%
Activity [6]: 72%
Activity [7]: inactive
Activity [8]: 0.94
Activity [9]: Active
Activity [10]: 141%
Activity [11]: 103%
Compound: CC(C)C[C@H](NC(=O)[C@H](Cc1ccccc1)NC(=O)[C@H](CCCCN)NC(=O)[C@H](Cc1ccccc1)NC(=O)[C@H](CC(N)=O)NC(=O)[C@@H](NC(=O)[C@@H]1CCCN1)C(C)C)C(=O)N[C@@H](CO)C(=O)N[C@@H](Cc1cnc[nH]1)C(=O)O [HEMOPRESSIN]
